Only some compounds are listed: those with a hit (about 0.64% of all), similar ones and a draw of the others.
PMI activator: activators of human PMI, primary screen, biochemical, fluorescence intensity, near-Km mannose 6-phosphate | hit rate 0.005% among 190,000 | purified human PMI, coupled resazurin fluorescence, 20 min; stronger effect = higher value; 1 = vehicle control, 0 substrate-free wells | Mannose-6-phosphate isomerase (Homo sapiens), P34949 | activation factor at 20 µM;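 active = activation factor of 2 or more at 20 µM, relative to plate controls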
PMI act hi M6P: human PMI activators, high substrate, primary screen, biochemical, fluorescence intensity, near-saturating mannose 6-phosphate. coupled PMI enzyme assay, resazurin fluorescence, 20 min; stronger effect = higher value; 1 = untreated enzyme, 0 = substrate-free blank. activation factor at 20 µM. Mannose-6-phosphate isomerase (Homo sapiens), P34949. hit rate 0.34% among 190,000;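 active = activation factor of 2 or more at 20 µM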
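Material: human phosphomannose isomerase with PGI, G6PDH, diaphorase coupling enzymes. Quantity: 15 ng/mL PMI. Medium: HEPES pH 7.4 buffer with MgCl2 and Tween-20. Reagent: Near-saturating mannose-6-phosphate, 1.0 mM. Compound: 20 µM single dose. Times: enzyme reaction with compound 20 min at room temperature. Detection: resorufin fluorescence at Ex 544/Em 590 nm.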
TNAP inh noacc: human TNAP enzyme inhibitors, primary screen, biochemical, luminescent, no phosphate acceptor, uHTS; Alkaline phosphatase, tissue-nonspecific isozyme (Homo sapiens), P05186; purified TNAP, CDP-star luminescence, 30 min; inhibition, % at 20 µM; hit rate 0.26% among 200,000;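 active = tissue-nonspecific alkaline phosphatase inhibition above about 50% at 20 µM in the single-dose screen, limit read from the data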;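 also: 0% = DMSO negative control and 100% = EDTA positive control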
Target sequence (P05186 whole entry, looked up): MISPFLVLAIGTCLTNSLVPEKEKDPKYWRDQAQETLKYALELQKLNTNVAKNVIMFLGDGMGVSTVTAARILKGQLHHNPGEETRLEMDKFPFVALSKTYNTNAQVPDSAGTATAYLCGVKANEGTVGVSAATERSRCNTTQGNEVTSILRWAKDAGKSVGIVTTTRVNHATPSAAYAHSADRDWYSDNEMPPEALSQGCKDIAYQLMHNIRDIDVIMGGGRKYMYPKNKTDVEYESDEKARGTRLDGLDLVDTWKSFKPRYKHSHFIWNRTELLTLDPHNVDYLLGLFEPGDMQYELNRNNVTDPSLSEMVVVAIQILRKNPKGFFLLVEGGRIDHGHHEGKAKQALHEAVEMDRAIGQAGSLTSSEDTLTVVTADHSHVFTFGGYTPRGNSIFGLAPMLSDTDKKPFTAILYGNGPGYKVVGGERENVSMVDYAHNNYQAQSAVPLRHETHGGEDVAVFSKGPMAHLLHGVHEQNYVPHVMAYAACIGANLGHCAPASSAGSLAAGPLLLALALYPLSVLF
TNAP act hi DEA: TNAP activators at high phosphate acceptor level, primary screen, biochemical, luminescence, uHTS; purified TNAP, CDP-star luminescence, 1 M DEA, 30 min; stronger effect = higher value; 0 = EDTA background, 1 = DMSO-only activity; activation factor at 20 µM; 200,000 tested, under 10 active; AID 1136, 2008;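 active = activation factor at least 2 at 20 µM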
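Control set: EDTA negative control, DMSO positive control / Assay system: human TNAP / Quantity: TNAP 1/800 final / Evaluation: TNAP activation factor scaled between EDTA and DMSO control wells / Measured by: luminescent substrate turnover signal / Compound dosing: one dose, 20 µM / Times: 30 min enzyme reaction at room temperature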
TNAP inh hiacc: human TNAP enzyme inhibitors, primary screen, biochemical, luminescent, high phosphate acceptor level, uHTS; hit rate 0.03% among 200,000; AID 1135, 2008; purified TNAP, CDP-star luminescence, 1 M DEA; Alkaline phosphatase, tissue-nonspecific isozyme (Homo sapiens), P05186; inhibition, % at 20 µM;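 active = over 50% inhibition of tissue-nonspecific alkaline phosphatase at 20 µM in the single-dose screen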;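 also: plate controls were DMSO wells for no effect and EDTA-quenched wells as full inhibition for full effect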
The depositor's hits bear a star.

How did O=C(CSc1cnc2ccccc2n1)c1ccc(F)cc1 do in these assays?
PMI activator: 1.1; PMI act hi M6P: 1; TNAP inh noacc: 0; TNAP act hi DEA: 1; TNAP inh hiacc: 1

What do the screens show for `C=CCOc1c(Br)cc(/C=N/n2c(CC)n[nH]c2=S)cc1Br`?
PMI activator: 1.2; PMI act hi M6P: 1.2; TNAP inh noacc: 59*; TNAP act hi DEA: 0.8; TNAP inh hiacc: 16

How did O=C1CCCC2=C1C(c1ccncc1)n1c(nc3ccccc31)N2 (configuration not stated) do in these assays?
PMI activator: 1.1; PMI act hi M6P: 1; TNAP inh noacc: 20; TNAP act hi DEA: 1; TNAP inh hiacc: -3

How did CC1=C(C#N)C(/C=N/OCc2ccc(F)cc2Cl)CC(=O)N1 (configuration not stated) do in these assays?
PMI activator: 1.1; PMI act hi M6P: 1; TNAP inh noacc: -7; TNAP act hi DEA: 1; TNAP inh hiacc: -2

How did CC1(c2ccccc2)NC(=S)N2C1NC(=S)N2c1ccccc1 (configuration not stated) do in these assays?
PMI activator: 1.1; PMI act hi M6P: 1.2; TNAP inh noacc: -36; TNAP act hi DEA: 1; TNAP inh hiacc: 1

Results for CC1=NN(c2ccccc2)C(=O)/C1=C/C=C/C=C/N(C)C ?
PMI activator: 0.5; PMI act hi M6P: 0.5; TNAP inh noacc: 36; TNAP act hi DEA: 0.4; TNAP inh hiacc: 55*

What do the screens show for `Cc1ccc(NC(=O)C(C)C(=O)Nc2ccc(C)cc2)cc1`?
PMI activator: 1.1; PMI act hi M6P: 1.1; TNAP inh noacc: -3; TNAP act hi DEA: 1; TNAP inh hiacc: -1

How did O=C(C1CCN(Cc2cn[nH]c2-c2ccc(F)cc2F)CC1)N1CCOCC1 do in these assays?
PMI activator: 1; PMI act hi M6P: 1.1; TNAP inh noacc: 51*; TNAP act hi DEA: 1.1; TNAP inh hiacc: -5

How did Cc1nc2cc(NCc3ccccc3O)ccc2n1Cc1ccccc1 do in these assays?
PMI activator: 0.9; PMI act hi M6P: 0.8; TNAP inh noacc: -15; TNAP act hi DEA: 1.1; TNAP inh hiacc: -7

What do the screens show for `COc1ccc2c(c1)c(C(=O)N/N=C/c1ccc(O)c(O)c1)c(C)n2C`?
PMI activator: 0.6; PMI act hi M6P: 0.9; TNAP inh noacc: 56*; TNAP act hi DEA: 1; TNAP inh hiacc: 1

What do the screens show for `O=c1cc(-c2ccc([N+](=O)[O-])cc2)nc2cc(-c3ccc(Cl)cc3)[nH]n12`?
PMI activator: 1.1; PMI act hi M6P: 1.1; TNAP inh noacc: 51*; TNAP act hi DEA: 1; TNAP inh hiacc: 3

What do the screens show for `CCCCCCCCC(=O)N/N=C(\C)c1cccnc1`?
PMI activator: 1.5; PMI act hi M6P: 2.3*; TNAP inh noacc: 2; TNAP act hi DEA: 1; TNAP inh hiacc: 0

How did Cc1cc(C)n(CC(=O)N/N=C/c2ccccn2)n1 do in these assays?
PMI activator: 0.9; PMI act hi M6P: 0.9; TNAP inh noacc: -10; TNAP act hi DEA: 1; TNAP inh hiacc: 2

What do the screens show for `CC1CCCC2(C1)NC(=S)N(c1ccccc1)N2` (configuration not stated)?
PMI activator: 1.5; PMI act hi M6P: 2.7*; TNAP inh noacc: -6; TNAP act hi DEA: 1; TNAP inh hiacc: 0

How did O=C(NCCCN1CCOCC1)c1coc2ccccc2c1=O do in these assays?
PMI activator: 1.1; PMI act hi M6P: 1.1; TNAP inh noacc: -6; TNAP act hi DEA: 1.1; TNAP inh hiacc: -9

What do the screens show for `COc1ccc(-c2cc(C(=O)O)[nH]n2)cc1OC`?
PMI activator: 0.9; PMI act hi M6P: 0.9; TNAP inh noacc: -2; TNAP act hi DEA: 1; TNAP inh hiacc: -3

Results for COc1ccc(-c2cc(C(=O)NN)[nH]n2)cc1OC ?
PMI activator: 1; PMI act hi M6P: 1; TNAP inh noacc: 30; TNAP act hi DEA: 1; TNAP inh hiacc: 4

Results for OCCCC1CCCN(Cc2cn[nH]c2-c2ccc(F)cc2F)C1 (configuration not stated) ?
PMI activator: 1; PMI act hi M6P: 1.1; TNAP inh noacc: 53*; TNAP act hi DEA: 1; TNAP inh hiacc: -2

What do the screens show for `CN=c1scc(-c2ccc(F)cc2)n1/N=C/c1ccc(O)c(O)c1`?
PMI activator: 0.5; PMI act hi M6P: 0.8; TNAP inh noacc: 70*; TNAP act hi DEA: 0.8; TNAP inh hiacc: 19

How did COc1ccc(-c2[nH]nc3oc(=O)c(CCO)c(C)c23)cc1 do in these assays?
PMI activator: 1.1; PMI act hi M6P: 1; TNAP inh noacc: 6; TNAP act hi DEA: 1; TNAP inh hiacc: 1

Results for O=C(NC(NC(=S)Nc1ccc(Cl)cc1Cl)C(Cl)(Cl)Cl)c1cccc([N+](=O)[O-])c1 (configuration not stated) ?
PMI activator: 0.8; PMI act hi M6P: 0.9; TNAP inh noacc: 6; TNAP act hi DEA: 1; TNAP inh hiacc: -2

What do the screens show for `Cc1ccoc1C(=O)NCCNc1ccc(Cl)cc1[N+](=O)[O-]`?
PMI activator: 0.9; PMI act hi M6P: 0.8; TNAP inh noacc: 20; TNAP act hi DEA: 0.7; TNAP inh hiacc: 26

What do the screens show for `CC1CC(=O)C2=C(C1)Nc1nc3ccccc3n1C2c1cccnc1` (configuration not stated)?
PMI activator: 0.9; PMI act hi M6P: 0.8; TNAP inh noacc: 53*; TNAP act hi DEA: 1; TNAP inh hiacc: -3

What do the screens show for `CCCn1c(SCC(=O)OCC)nc(C(F)(F)F)cc1=O`?
PMI activator: 1.1; PMI act hi M6P: 1; TNAP inh noacc: -14; TNAP act hi DEA: 1; TNAP inh hiacc: -1

How did O=C(NCc1ccco1)c1cccn2c(=O)c3cc4ccccc4cc3nc12 do in these assays?
PMI activator: 2*; PMI act hi M6P: 2.4*; TNAP inh noacc: -4; TNAP act hi DEA: 1; TNAP inh hiacc: 0

What do the screens show for `COc1ccccc1N1CCN(C(=O)CSc2nc(-c3ccccc3)cc(=O)[nH]2)CC1`?
PMI activator: 1; PMI act hi M6P: 1.1; TNAP inh noacc: -11; TNAP act hi DEA: 1; TNAP inh hiacc: -2

Results for Cc1[nH]nc(SCC(=O)N(C)c2ccccc2)c1[N+](=O)[O-] ?
PMI activator: 1.3; PMI act hi M6P: 1.7; TNAP inh noacc: 3; TNAP act hi DEA: 1.1; TNAP inh hiacc: -5

How did CSc1nnc(-c2ccccc2Cl)n1N do in these assays?
PMI activator: 1.1; PMI act hi M6P: 1.2; TNAP inh noacc: 2; TNAP act hi DEA: 1.1; TNAP inh hiacc: -7

How did Clc1cccc(/C(Cc2nc3ccccc3[nH]2)=N\Nc2ccccc2)c1 do in these assays?
PMI activator: 1.7; PMI act hi M6P: 2.5*; TNAP inh noacc: -17; TNAP act hi DEA: 1; TNAP inh hiacc: 3

Results for Cc1cc(=O)oc2n[nH]c(-c3ccccc3)c12 ?
PMI activator: 1; PMI act hi M6P: 1.1; TNAP inh noacc: 92*; TNAP act hi DEA: 1; TNAP inh hiacc: 1
